Columns and labels:
[1] = system: Mus musculus; test: AUC in C57BL/6 mouse at 15 mg/kg, iv after 8 hrs by LC-MS/MS analysis; format: ADME, organism-based; parameters: time < 8 hr, dose 15 mg/kg, route intravenous; conditions: in vivo
Method in brief: (§1)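 Female C57BL/6 mice dosed iv at 15 mg/kg or orally at 30 mg/kg in 25% DMSO/25% PEG-400/50% PBS (v/v). Serial 50 μL blood samples collected over 24 h (8 h in one experiment), spun to plasma; concentrations by validated LC-MS/MS in positive-ion MRM mode; parameters from noncompartmental analysis.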

[2] = Half life in CD-1 mouse liver microsomes at 1 uM after 3 to 60 mins by LC-MS/MS analysis; format: ADME
[3] = system: Mus musculus; test: Tmax in C57BL/6 mouse plasma at 30 mg/kg, po after 8 hrs by LC-MS/MS analysis; format: ADME, organism-based; conditions: in vivo; method in brief: as §1
[4] = system: Mus musculus; test: Cmax in C57BL/6 mouse plasma at 30 mg/kg, po after 8 hrs by LC-MS/MS analysis; format: ADME, organism-based; parameters: dose 30 mg/kg, route oral; conditions: in vivo; method in brief: as §1
[5] = system: Bone marrow cell; test: Selectivity index, ratio of GI50 for Hoxa9/Meis1 transformed mouse bone marrow cells to GI50 for MLL-AF9 transformed mouse bone marrow cells; format: functional
[6] = system: Mus musculus; test: Volume of distribution at steady state in C57BL/6 mouse at 15 mg/kg, iv after 8 hrs by LC-MS/MS analysis; format: ADME, organism-based; conditions: in vivo; method in brief: as §1
[7] = system: Mus musculus; test: AUC in C57BL/6 mouse at 30 mg/kg, po after 8 hrs by LC-MS/MS analysis; format: ADME, organism-based; parameters: dose 30 mg/kg, time < 8 hr, route oral; conditions: in vivo; method in brief: as §1
[8] = Clearance in C57BL/6 mouse at 15 mg/kg, iv after 8 hrs by LC-MS/MS analysis; format: ADME, organism-based; conditions: in vivo; method in brief: as §1
[9] = biological target: Menin/Histone-lysine N-methyltransferase MLL (Homo sapiens, UniProt O00255); test: Inhibition of menin-MLL interaction (unknown origin) after 1 hr by fluorescence polarization assay; format: protein assay
Chain of Menin/Histone-lysine N-methyltransferase MLL (O00255 whole entry): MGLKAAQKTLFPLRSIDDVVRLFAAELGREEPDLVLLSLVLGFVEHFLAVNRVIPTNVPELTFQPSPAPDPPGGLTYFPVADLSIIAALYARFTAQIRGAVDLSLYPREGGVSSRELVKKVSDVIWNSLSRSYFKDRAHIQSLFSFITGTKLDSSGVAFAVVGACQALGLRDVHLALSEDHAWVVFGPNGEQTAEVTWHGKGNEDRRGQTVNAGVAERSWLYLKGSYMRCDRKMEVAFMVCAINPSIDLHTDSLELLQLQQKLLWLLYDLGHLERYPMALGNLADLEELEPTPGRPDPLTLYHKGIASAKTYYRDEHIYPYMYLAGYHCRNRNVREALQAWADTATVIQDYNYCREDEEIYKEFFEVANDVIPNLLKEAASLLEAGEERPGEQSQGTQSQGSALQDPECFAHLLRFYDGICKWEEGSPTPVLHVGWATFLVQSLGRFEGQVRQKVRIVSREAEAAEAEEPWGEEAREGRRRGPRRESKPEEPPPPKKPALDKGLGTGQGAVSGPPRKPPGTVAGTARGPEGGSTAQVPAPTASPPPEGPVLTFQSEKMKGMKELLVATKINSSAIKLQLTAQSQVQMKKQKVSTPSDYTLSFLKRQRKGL
Chain of Menin/Histone-lysine N-methyltransferase MLL (Q03164 1-2718 partner limits assumed): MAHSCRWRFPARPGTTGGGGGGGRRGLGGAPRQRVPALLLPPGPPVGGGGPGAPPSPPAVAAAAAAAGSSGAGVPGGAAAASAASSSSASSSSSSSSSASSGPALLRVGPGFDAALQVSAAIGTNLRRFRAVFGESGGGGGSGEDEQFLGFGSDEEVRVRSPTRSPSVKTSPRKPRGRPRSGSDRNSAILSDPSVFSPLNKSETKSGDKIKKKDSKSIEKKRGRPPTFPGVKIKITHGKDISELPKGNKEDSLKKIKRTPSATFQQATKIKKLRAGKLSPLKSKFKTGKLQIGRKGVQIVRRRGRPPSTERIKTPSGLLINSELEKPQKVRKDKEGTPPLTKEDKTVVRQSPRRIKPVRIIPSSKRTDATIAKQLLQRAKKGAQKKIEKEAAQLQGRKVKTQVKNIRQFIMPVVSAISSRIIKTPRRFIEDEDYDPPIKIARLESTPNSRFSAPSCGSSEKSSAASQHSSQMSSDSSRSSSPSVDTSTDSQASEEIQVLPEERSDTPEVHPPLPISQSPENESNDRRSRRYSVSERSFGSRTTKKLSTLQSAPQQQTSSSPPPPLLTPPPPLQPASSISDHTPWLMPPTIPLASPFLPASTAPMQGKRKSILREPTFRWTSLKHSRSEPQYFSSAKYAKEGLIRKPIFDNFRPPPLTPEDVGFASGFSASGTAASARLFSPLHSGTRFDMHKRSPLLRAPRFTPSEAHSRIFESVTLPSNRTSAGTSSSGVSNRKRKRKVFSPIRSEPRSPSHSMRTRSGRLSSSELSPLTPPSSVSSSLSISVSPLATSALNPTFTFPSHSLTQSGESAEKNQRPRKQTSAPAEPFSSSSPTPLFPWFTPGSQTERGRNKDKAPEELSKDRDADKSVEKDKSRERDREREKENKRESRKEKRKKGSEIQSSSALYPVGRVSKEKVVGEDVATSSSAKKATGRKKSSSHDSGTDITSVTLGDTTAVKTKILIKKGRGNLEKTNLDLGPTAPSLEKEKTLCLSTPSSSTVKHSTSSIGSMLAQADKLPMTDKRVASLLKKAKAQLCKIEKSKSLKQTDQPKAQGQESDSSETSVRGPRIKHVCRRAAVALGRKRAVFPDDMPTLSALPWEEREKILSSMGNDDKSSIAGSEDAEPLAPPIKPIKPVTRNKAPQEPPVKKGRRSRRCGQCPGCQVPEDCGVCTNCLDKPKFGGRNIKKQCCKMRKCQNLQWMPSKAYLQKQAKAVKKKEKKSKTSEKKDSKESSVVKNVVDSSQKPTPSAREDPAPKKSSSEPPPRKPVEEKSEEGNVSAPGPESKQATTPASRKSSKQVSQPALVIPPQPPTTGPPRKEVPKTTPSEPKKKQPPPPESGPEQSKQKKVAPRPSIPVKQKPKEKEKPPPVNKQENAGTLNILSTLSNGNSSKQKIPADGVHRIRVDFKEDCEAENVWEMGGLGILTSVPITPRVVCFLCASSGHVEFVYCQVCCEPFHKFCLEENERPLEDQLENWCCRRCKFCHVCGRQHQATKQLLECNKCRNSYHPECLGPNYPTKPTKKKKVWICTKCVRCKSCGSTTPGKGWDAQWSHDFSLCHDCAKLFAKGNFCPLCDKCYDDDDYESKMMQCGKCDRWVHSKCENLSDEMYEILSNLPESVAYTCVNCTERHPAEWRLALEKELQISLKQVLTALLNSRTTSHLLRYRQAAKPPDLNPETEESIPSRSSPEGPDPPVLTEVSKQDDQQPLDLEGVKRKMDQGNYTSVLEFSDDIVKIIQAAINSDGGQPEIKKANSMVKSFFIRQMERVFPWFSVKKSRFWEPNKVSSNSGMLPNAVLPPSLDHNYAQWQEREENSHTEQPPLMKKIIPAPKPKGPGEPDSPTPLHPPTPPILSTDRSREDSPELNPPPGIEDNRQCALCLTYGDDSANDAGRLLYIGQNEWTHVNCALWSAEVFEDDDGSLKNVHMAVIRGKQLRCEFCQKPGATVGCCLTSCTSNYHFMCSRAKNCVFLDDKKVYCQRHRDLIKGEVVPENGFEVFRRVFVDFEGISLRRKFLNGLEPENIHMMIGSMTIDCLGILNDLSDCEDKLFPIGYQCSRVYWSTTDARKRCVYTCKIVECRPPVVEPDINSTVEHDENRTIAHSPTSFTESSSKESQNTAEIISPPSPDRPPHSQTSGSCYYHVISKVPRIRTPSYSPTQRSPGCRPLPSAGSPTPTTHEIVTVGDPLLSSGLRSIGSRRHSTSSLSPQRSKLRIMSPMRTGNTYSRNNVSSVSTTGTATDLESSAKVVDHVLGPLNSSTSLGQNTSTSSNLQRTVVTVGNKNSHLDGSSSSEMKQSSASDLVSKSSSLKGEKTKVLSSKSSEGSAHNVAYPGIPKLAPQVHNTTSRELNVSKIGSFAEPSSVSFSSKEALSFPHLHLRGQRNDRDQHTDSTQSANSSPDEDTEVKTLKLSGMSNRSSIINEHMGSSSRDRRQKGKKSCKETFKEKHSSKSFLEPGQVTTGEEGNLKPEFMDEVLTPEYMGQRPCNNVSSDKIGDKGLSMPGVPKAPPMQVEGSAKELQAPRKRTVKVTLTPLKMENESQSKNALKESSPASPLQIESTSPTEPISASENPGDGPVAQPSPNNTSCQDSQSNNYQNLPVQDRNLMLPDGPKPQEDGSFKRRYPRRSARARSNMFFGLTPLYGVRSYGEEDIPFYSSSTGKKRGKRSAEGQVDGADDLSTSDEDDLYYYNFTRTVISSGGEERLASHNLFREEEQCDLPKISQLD
Chain of Menin/Histone-lysine N-methyltransferase MLL (Q03164 2719-3969 partner limits assumed): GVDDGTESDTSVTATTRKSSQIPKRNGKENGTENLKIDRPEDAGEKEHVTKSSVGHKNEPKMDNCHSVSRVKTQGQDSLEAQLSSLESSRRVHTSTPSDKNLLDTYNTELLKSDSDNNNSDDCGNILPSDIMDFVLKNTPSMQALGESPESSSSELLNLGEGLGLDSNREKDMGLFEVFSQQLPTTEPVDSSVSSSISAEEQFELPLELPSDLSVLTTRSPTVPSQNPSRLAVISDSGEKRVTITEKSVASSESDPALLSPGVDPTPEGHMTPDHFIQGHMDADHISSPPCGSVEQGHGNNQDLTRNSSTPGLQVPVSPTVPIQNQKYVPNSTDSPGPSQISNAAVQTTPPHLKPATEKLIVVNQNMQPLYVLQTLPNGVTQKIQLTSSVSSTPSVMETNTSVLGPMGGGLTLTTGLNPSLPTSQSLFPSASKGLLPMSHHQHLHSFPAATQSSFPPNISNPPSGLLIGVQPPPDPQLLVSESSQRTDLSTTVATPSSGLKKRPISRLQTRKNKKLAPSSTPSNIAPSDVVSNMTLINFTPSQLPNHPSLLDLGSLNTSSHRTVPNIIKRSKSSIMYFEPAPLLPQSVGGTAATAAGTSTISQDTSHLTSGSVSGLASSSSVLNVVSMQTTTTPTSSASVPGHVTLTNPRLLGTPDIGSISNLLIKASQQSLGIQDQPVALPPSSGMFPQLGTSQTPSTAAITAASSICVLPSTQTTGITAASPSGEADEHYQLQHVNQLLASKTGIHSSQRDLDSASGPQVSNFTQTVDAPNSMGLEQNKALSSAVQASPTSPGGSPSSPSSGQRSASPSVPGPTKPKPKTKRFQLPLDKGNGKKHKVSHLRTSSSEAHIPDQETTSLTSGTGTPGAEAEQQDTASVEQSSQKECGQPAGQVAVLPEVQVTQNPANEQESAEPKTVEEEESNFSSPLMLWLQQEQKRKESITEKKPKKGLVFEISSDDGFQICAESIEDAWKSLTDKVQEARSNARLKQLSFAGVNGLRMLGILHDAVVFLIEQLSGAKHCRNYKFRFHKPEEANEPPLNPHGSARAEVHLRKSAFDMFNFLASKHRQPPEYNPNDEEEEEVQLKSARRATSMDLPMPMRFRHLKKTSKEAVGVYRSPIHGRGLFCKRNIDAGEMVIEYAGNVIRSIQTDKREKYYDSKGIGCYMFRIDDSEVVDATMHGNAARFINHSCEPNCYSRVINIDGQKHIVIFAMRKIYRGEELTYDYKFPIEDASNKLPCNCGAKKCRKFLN

[10] = system: Mus musculus; test: Oral bioavailability in C57BL/6 mouse at 30 mg/kg after 8 hrs by LC-MS/MS analysis; format: ADME, organism-based; conditions: in vivo; method in brief: as §1
[11] = Growth inhibition of Hoxa9/Meis1 transformed mouse bone marrow cells after 7 days by MTT assay; format: functional; conditions: Bone marrow cell, 168 h
[12] = Growth inhibition of MLL-AF9 transformed mouse bone marrow cells after 7 days by MTT assay; format: functional; conditions: Bone marrow cell, 168 h
[13] = system: Mus musculus; test: Half life in C57BL/6 mouse at 15 mg/kg, iv after 8 hrs by LC-MS/MS analysis; format: ADME, organism-based; conditions: in vivo; method in brief: as §1
[14] = Efflux ratio of apparent permeability from […] side in human Caco2 cells at 10 uM after 2 hrs by LC-MS/MS analysis; format: ADME, cell-based; conditions: caco-2, 2 h

| Structure (SMILES) | AUC [1] [µg·h/mL] | t1/2 [2] [h] | Tmax [3] [h] | Cmax [4] [µg/mL] | RatioGI50 [5] | Vdss [6] [L/kg] | AUC [7] [µg·h/mL] | clearance [8] [L/h/kg] | IC50 [9] [µM] | F [10] [%] | GI50 [11] [µM] | GI50 [12] [µM] | t1/2 [13] [h] | Ratio [14] |
| --- | --- | --- | --- | --- | --- | --- | --- | --- | --- | --- | --- | --- | --- | --- |
| COc1cc2c(cc(C#N)n2Cc2cn[nH]c2)c(C)c1CN1CCC(Nc2ncnc3sc(CC(F)(F)F)cc23)CC1 | 16.235 | 0.917 | 2 | 0.101 | 23 | 1.837 | 0.383 | 0.9 | 0.012 | 1 | 4.2 | 0.18 | 1.4 |  |
| N#Cc1cc2cc(CN3CCC(Nc4ncnc5sc(CC(F)(F)F)cc45)CC3)ccc2n1CC(N)=O |  | 0.9 |  |  | 32 |  |  |  | 0.025 |  | 25 | 0.78 |  | > 90 |

— ChEMBL document CHEMBL3779881, “Property Focused Structure-Based Optimization of Small Molecule Inhibitors of the Protein-Protein Interaction between Menin and Mixed Lineage Leukemia (MLL)” (J Med Chem, 2016)
